We go through 53 molecules from PubChem BioAssay.

Structures are written as SMILES. The list shows a part of the results. Active and inactive are the calls of the source. Unless noted, the rule behind the calls is not given here.

The nature of experiment [1]: Brca1-Bard1 BiLC signal decrease – luminescence, single concentration, counter-screen for Mdm2/MdmX interaction inhibitor project, confirmation (AID 504668). As to conditions: Brca1/Bard1 bimolecular luciferase complementation counterscreen, at 8 µM, stronger effect = higher value. (In general: Counterscreens check selectivity or assay interference.)
In experiment [2] the target is PEG-3 (UniProt Q6IN02). Kind of experiment: inhibition of PEG-3 promoter-driven reporter – cell-based, HeLa, luciferase, CREF/GAPDH counter-screen panel, dose response (AID 624167). The following applies: CREF/GAPDH counter-screens; HeLa PEG-Prom luciferase reporter, overnight, run 1, dose range 1, at 100 µM (top of the series) unless noted.
The target in experiment [3] is PEG-3 (UniProt Q6IN02). The description is as above. The following applies: CREF/GAPDH counter-screens; HeLa PEG-Prom luciferase reporter, overnight, run 2, dose range 1, at 100 µM (top of the series) unless noted.
Experiment [4] can be described thus: NF-kB reporter suppression in CF airway cells – cell-based, GFP fluorescence, single concentration, confirmation (AID 602472; in the data active = inhibition above about 40%;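 note: stimulus PAF is a Pseudomonas aeruginosa filtrate and not platelet activating factor; plate controls were DMSO wells with stimulus for no effect and unstimulated DMSO wells for full effect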). The following applies: KKLEB CF airway cells, PAF-induced NF-kB-GFP fluorescence, overnight; at 5 µM; stronger effect = higher value. Summed up:
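Material: KKLEB immortalized cystic fibrosis airway epithelial cells with NFkB-GFP reporter; Buffer or medium: medium with 2% FBS for cells, serum-free medium for stimulus; Times: 2 h pretreatment, overnight stimulation; Signal: GFP fluorescence; Compound dosing: 5 µM single dose.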

Experiment [5] is described as follows: NFkB reporter suppression in cystic fibrosis bronchial cells – cell-based, uHTS hits, panel, cytotoxicity readout, dose response (AID 624344). The following applies: CF bronchial epithelial cells, PAF-induced NFkB reporter inhibition, with PAF, run 1; at 79 µM (top of the series) unless noted.
Assay in experiment [6]: as above
As to conditions: CF bronchial epithelial cells, PAF-induced NFkB reporter inhibition, with PAF, run 2; at 79 µM (top of the series) unless noted.

In experiment [7] the test system is Rat fibroblasts (CREF). The experiment in a line: inhibition of PEG-3 promoter-driven reporter – cell-based, HeLa, luciferase, CREF/GAPDH counter-screen panel, dose response (AID 624167). The following applies: CREF/GAPDH counter-screens; run 1, dose range 1, at 100 µM (top of the series).
For experiment [8], the system named is Rat fibroblasts (CREF). The description is as above. As to conditions: CREF/GAPDH counter-screens; run 2, dose range 1, at 100 µM (top of the series).
Experiment [9] can be described thus: inhibition of PEG-3 promoter luciferase signal – cell-based, HeLa, luciferase reporter, single concentration, confirmation (AID 602417;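 active = at 20 µM dose, 40% or more inhibition averaged across four replicates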). The following applies: HeLa PEG-Prom luciferase reporter, luminescence, overnight; at 20 µM; stronger effect = higher value. On the technique in general: Reporter assays use an easily measured gene product as a stand-in for the process of interest.

PEG-3, sequence (Q6IN02 whole entry, looked up): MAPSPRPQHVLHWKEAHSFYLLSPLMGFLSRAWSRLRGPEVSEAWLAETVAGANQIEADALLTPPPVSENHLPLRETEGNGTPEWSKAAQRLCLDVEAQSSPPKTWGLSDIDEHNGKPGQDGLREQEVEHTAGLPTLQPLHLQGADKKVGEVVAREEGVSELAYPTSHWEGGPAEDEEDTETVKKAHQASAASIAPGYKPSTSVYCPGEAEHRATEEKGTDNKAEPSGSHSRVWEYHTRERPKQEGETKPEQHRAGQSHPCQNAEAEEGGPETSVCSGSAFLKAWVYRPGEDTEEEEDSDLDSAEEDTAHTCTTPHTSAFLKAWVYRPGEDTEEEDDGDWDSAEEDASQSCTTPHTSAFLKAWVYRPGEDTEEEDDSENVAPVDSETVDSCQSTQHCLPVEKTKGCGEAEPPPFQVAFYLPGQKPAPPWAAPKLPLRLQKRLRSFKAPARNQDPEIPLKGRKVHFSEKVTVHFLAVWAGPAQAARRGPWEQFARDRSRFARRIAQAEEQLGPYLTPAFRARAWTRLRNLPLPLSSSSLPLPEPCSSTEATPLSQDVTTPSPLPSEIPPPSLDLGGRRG

What is called inhibition is the relative decrease from the control value, in per cent. As for `Cc1nc2ccccn2c1C(=O)/C=C/c1cccc([N+](=O)[O-])c1`, the inhibition in [1] was 27.6% (active). On the same count and under the same terms, the same measure for `COc1ccc(N2C(=O)N3[C@H](c4cccc(C)c4)[C@@H]4C(=O)N(Cc5ccccc5)C(=O)[C@@H]4[C@]3(Cc3ccccc3)C2=O)cc1`: 35.6% (active); for `COc1ccc(/C=C2/SC(=S)N(CCCC(=O)Nc3ccc(O)cc3)C2=O)cc1OC`: 29.9% (active). As for `CCOC(=O)N1C(=O)[C@@](c2ccc(Cl)cc2)(C(C)C)N1C(=O)OCC`, in experiment [1], the inhibition was 33.2% (active).

Turning to `COc1cc(/C=C2\SC(=Nc3ccc(O)cc3)NC2=O)cc(OC)c1OC`, in [1], the inhibition is 28.2% (active). `COc1ccc(N/N=C(/N=Nc2nc(C)cc(=O)[nH]2)c2ccccc2)cc1`: the inhibition in experiment [1] is 30.7% (active). Take `O=C(C[C@H]1C[C@H](C(=O)N2CCCCC2)[C@@]2(CCc3ccccc3)c3[nH]c4ccc(Cl)cc4c3CCN2C1=O)NCc1cccc(C(F)(F)F)c1`: in [1], the inhibition is 34% (active). `COc1cc(C(=O)N/N=C(\Cc2ncc[nH]2)c2ccccc2)cc(OC)c1OC`: the inhibition in experiment [1] was 23.7% (active). Same read-out and setting: the same measure for `Cc1ccc(O)c(/C=N/NC(=O)Cc2ccc(Cl)cc2)c1`: 33.6% (active); for `COc1ccc(/C=C2/SC(=S)N(CCCC(=O)Nc3cccc(O)c3)C2=O)cc1`: 28.6% (active).

As to `N#Cc1c2ccc(O)cc2n2ccccc12`, the inhibition in [1] was 35.2% (active).

Consider `CCc1ccccc1OCC(=O)Nc1nc(-c2cccnc2)cs1`, for which, in experiment [1], the inhibition is 35.6% (active).

Consider `O=C(N/N=C/c1cc(Br)ccc1O)c1cccc(N2CCCC2=O)c1`, for which, in experiment [1], the inhibition was 31.4% (active). For the molecule `CC1=NNC(=O)/C1=C\c1cn(-c2ccccc2)nc1-c1cccs1`, the inhibition in experiment [1] was 25.7% (active). `CCN1/C(=C/c2ccc3cccc(C)c3[n+]2CC)Sc2ccccc21`: the inhibition in [1] was 26.4% (active). Turning to `CN(C)C=Nc1ncc2c([nH]c3ccccc32)c1C#N`, the inhibition in [1] was 23% (active). Same read-out and setting: the same measure for `COc1ccc(/C(C)=N/NC(=O)c2cccc(S(=O)(=O)N3CCCC3)c2)c(O)c1`: 34.4% (active). On to `CCCC(=O)NC(c1cccs1)c1cc(Cl)c2cccnc2c1O` (stereo not drawn), for which, in experiment [1], the inhibition was 24.8% (active).

For `CCC(=O)NC(c1ccc(OC)cc1)c1cc(Cl)c2cccnc2c1O` (stereo not drawn), the inhibition in experiment [1] is 25.5% (active). Take `O=C(/C=C/c1c(F)cccc1Cl)c1ccc(O)cc1`: the inhibition in experiment [1] is 32.3% (active). Same read-out and setting: the same measure for `O=C(N/N=C/c1ccc(O)c2ncccc12)c1cccc(Br)c1`: 32.5% (active); for `Cc1cc(SC#N)cc(C)c1NC(=O)CCl`: 33.8% (active). On to `Cc1ccccc1-c1cc(C(=O)Nc2sc(C(=O)OC(C)C)c(C)c2C#N)c2ccccc2n1`, for which the inhibition in experiment [1] is 23.7% (active). As to `O=C(CCCl)Nc1nc2c(s1)CCc1ccccc1-2`, the inhibition in [1] is 24.6% (active). Still for that read-out and setting: the same measure for `COC(=O)c1ccc2nc(NC(=O)CCS(=O)(=O)c3ccccc3)sc2c1`: 27.4% (active); for `CC(NC(=O)/C(C#N)=C/c1ccc(Cl)c([N+](=O)[O-])c1)c1ccccc1` (stereo not drawn): 29% (active); for `COc1ccc(C(=O)O/N=C(\N)Cc2ccc(Cl)c(Cl)c2)cc1OC`: 26.9% (active). On the same count and under the same terms, as for `O=C(Nc1ccc(Cl)c(Cl)c1)Nc1ccc(Br)cc1F`, the figure is 35.2% (active); as for `CCN(CC)CCCN=C1N[C@@H](c2cccc(C(F)(F)F)c2)C(C(=O)OC)=C(C)N1CC`, 30.4% (active). With `CCCN(CCC)CCNC(=O)C1CCN(Cc2nc(-c3ccc(Cl)cc3)oc2C)CC1`, the inhibition in experiment [1] is 30.3% (active). For `Cc1oc(-c2ccccc2Cl)nc1CSCC(=O)N1CCCC1`, in experiment [1], the inhibition is 25.7% (active). `O=C1[C@H]2[C@@H](c3ccc(F)cc3)N3C(=O)N(c4ccc(Br)cc4)C(=O)[C@@]3(Cc3ccc(Cl)cc3)[C@H]2C(=O)N1C1CCCCC1`: in experiment [1], the inhibition is 27.8% (active). The same measure, in the same setting: the same measure for `c1ccc(-[n+]2nc(Nc3cccc4ccccc34)sc2-c2c3ccccc3cc3ccccc23)cc1`: 23.6% (active); for `Cc1cc(C(=O)CSc2nnc3ccccn23)c(C)n1-c1ccccc1`: 29.6% (active). Regarding `C=CC[n+]1c(/C=C2\C=Cc3cc(C)ccc3N2CC)ccc2ccccc21`, in experiment [1], the inhibition is 28.5% (active). On the same count and under the same terms, the same measure for `Oc1ccc2ccccc2c1N=Nc1ccccn1`: 28% (active).

For the molecule `CCN1CCN(c2ccc(Nc3ccnc4ccccc34)cc2)CC1`, in experiment [1], the inhibition is 29.8% (active).

`CC1=NN(c2ccccc2)C(=O)/C1=C\C=C\c1ccccc1`: in experiment [1], the inhibition was 28.9% (active).

Take `CC(Oc1ccc(Br)cc1)C(=O)Nc1nc(-c2ccccn2)cs1` (stereo not drawn): the inhibition in experiment [1] was 35.4% (active). In the case of `C=C(C)Cn1c(SCC(=O)N/N=C/c2c(O)ccc3ccccc23)nc2ccccc2c1=O`, the inhibition in experiment [1] is 31.4% (active); with PEG-3 [2], 54.6%; with PEG-3 [3], 7.84%. With `Cc1ccc2occ(/C=N/NC(=O)c3ccccc3C)c(=O)c2c1`, the inhibition in experiment [1] was 34.4% (active); in experiment [4], 94.8% (active); in [5], 102%; in [6], 110%. With `O=C(CNc1ccccc1)N/N=C/c1c(O)ccc2ccccc12`, the inhibition in [1] was 26.6% (active); with PEG-3 [2], 44.6%; in the experiment with PEG-3 [3] it was 64.1%; with Rat fibroblasts (CREF) [7], 73.1%; in the experiment on Rat fibroblasts (CREF) [8] it was 49.7%. As to `COc1cc(/C=C/C(=O)N2CCC=CC2=O)cc(OC)c1OC`, the inhibition is 26.8% (active) in experiment [1], 99.1% with PEG-3 [2] and 96.1% in the experiment with PEG-3 [3]. Taken in the same sequence, the figures for `COc1cc(/C=C/c2ccc3cccc(O)c3n2)c(Br)cc1O` were 29.2% (active), 99.5% and 96.1%. Regarding `O=C(N/N=C\c1c(O)ccc2ccccc12)c1cncc(Br)c1`, the inhibition is 26.8% (active) in experiment [1]; 82.3% with PEG-3 [2]; 79.4% with PEG-3 [3]; 78.3% in the experiment with Rat fibroblasts (CREF) [7]; 79.5% in the experiment on Rat fibroblasts (CREF) [8]. Regarding `Brc1ccc2ncnc(NCc3cccnc3)c2c1`, the inhibition in [1] was 26.8% (active); in [4], 69.2% (active); in experiment [5], 105%; in [6] it was 94.9%. As to `CC(C)c1ccc(-c2nc3ccccc3s2)cc1`, the figures for the inhibition (in experiment [1]; with PEG-3 [2]; with PEG-3 [3]) were 35.8% (active), 99.1% and 99.1%, respectively. For the molecule `COc1cccc2sc(N(CCCN(C)C)C(=O)C(c3ccccc3)c3ccccc3)nc12`, the inhibition is 24.8% (active) in experiment [1], 99.6% (active) in experiment [9], 102% with PEG-3 [2] and 95.1% in the experiment with PEG-3 [3]. On to `O=C1c2ccccc2S(=O)(=O)N1Cc1nc2ccccc2s1`, for which the inhibition in experiment [1] was 32.9% (active); with PEG-3 [2] it was 101%; in the experiment with PEG-3 [3] it was 83.4%. `Cc1nnc(NC(=O)Nc2ccc(Cl)c(Cl)c2)s1`: the inhibition in [1] was 33.4% (active); in experiment [4], 68% (active); in experiment [5], 91.7%; in experiment [6], 87.1%. With `Cc1cc(C)c2nc(NNC(=O)c3ccc(S(=O)(=O)N4CC(C)CC(C)C4)cc3)sc2c1` (stereo not drawn), the inhibition in experiment [1] was 23.2% (active); with PEG-3 [2], 99.5%; with PEG-3 [3], 101%; with Rat fibroblasts (CREF) [7] it was 92.9%; in the experiment with Rat fibroblasts (CREF) [8], 95.6%. Taken in the same sequence, the figures for `C=CCn1c(COc2ccccc2)nnc1SC(C)C(=O)N/N=C/c1cc(Cl)ccc1O` (stereo not drawn) were 30.6% (active), 64%, 86%, 37.9% and 43.9%.

With `CC(C)(c1ccccc1)c1ccc(OCC(O)CNC2CCN(Cc3ccccc3)CC2)cc1` (stereo not drawn), the inhibition in experiment [1] is 35.2% (active); in the experiment with PEG-3 [2], 102%; with PEG-3 [3], 98.9%.
